Results from ChEMBL document CHEMBL1157552, “Antimalarial and antitubercular nostocarboline and eudistomin derivatives: synthesis, in vitro and in vivo biological evaluation” (Bioorg Med Chem, 2010).
Where a name gives a salt, the structure may show the parent alone.

What was measured:
[1] = system: Corynebacterium glutamicum; assay: Antitubercular activity against Corynebacterium glutamicum ATCC 13032; assay type: functional
Method in brief: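 Grown in 7H9 medium; susceptibility determined by resazurin reduction. MIC99 is the lowest drug concentration preventing growth of 99% of cells.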

[2] = system: Mycolicibacterium smegmatis; assay: Antitubercular activity against Mycobacterium smegmatis mc2 155; assay type: functional; conditions: str. MC2 155
[3] = system: Mycobacterium tuberculosis; assay: Antitubercular activity against Mycobacterium tuberculosis H37Rv; assay type: functional
[4] = system: L6; assay: Cytotoxicity against rat L6 cells; assay type: cell-based
[5] = system: Leishmania donovani; assay: Antiparasitic activity against Leishmania donovani MHOM-ET-67/L82 axenic amastigotes; assay type: functional, organism-based
[6] = system: Trypanosoma brucei rhodesiense; assay: Antiparasitic activity against Trypanosoma brucei rhodesiense STIB 900; assay type: functional, organism-based
Method in brief: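 Tested against bloodstream forms of STIB 900.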

[7] = system: Plasmodium berghei; assay: Antiparasitic activity against Plasmodium berghei infected in mice (Mus musculus) assessed as reduction of parasitaemia at 50 mg/kg, intraperitoneally administered 4, 24, 48, 72 hrs post infection measured 24 hrs of last treatment on day 4 relative to control; assay type: functional; parameters: scale not given: the % may be the effect or the level left; conditions: route intraperitoneal
Method in brief: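 Compounds formulated in DMSO/water and given i.p. at 50 mg/kg, 4 doses, to P. berghei-infected mice. Parasitaemia measured by FACS on day 4 post infection, 24 h after the last dose. Activity is the difference in mean % parasitaemia between control (n = 5 mice) and treated groups, as % of control. Mean survival time was also recorded.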

[8] = Selectivity ratio of IC50 for rat L6 cells to IC50 for Plasmodium falciparum K1; assay type: ADME, cell-based; conditions: L6 cells (cytotoxicity) versus Plasmodium falciparum K1, read-out: Ratio IC50
[9] = system: Plasmodium falciparum; assay: Antiparasitic activity against Plasmodium falciparum K1; assay type: functional, organism-based
Method in brief: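 Tested against erythrocytic stages of the K1 strain.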

[10] = system: Trypanosoma cruzi; assay: Antiparasitic activity against Trypanosoma cruzi Tulahuen C2C4; assay type: functional, organism-based
Method in brief: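 Tested against Tulahuen C2C4 amastigotes grown in L6 rat skeletal myoblasts.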

[11] = system: Plasmodium berghei; assay: Antiparasitic activity against Plasmodium berghei infected in mice (Mus musculus) assessed as survival days at 50 mg/kg, intraperitoneally administered 4, 24, 48, 72 hrs post infection; assay type: functional; conditions: route intraperitoneal
Method in brief: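 Infected mice received the compounds formulated in DMSO/water, given i.p. as 4 × 50 mg/kg. Parasitaemia was measured by FACS on day 4 post infection, 24 h after the last treatment. Activity was taken as the reduction in mean % parasitaemia versus the untreated control group (n = 5 mice). Mean survival time in days was recorded.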

SMILES | MIC99 [1] | MIC99 [2] | MIC99 [3] | IC50 [4] | IC50 [5] | IC50 [6] | Activity [7] | selectivity ratio [8] | IC50 [9] | IC50 [10] | Survival [11]
Clc1ccc2[nH]c3c[n+](Cc4cccc(C[n+]5ccc6c(c5)[nH]c5ccc(Cl)cc56)c4)ccc3c2c1 | 20 µM | 50 µM | 20 µM |  |  |  |  |  |  |  | 
C[n+]1ccc2c(c1)[nH]c1ccc(Br)cc12.[I-] |  |  |  | 86.1 µM | > 230 µM | 47.2 µM | 0% | 4780 | 18 nM | 132 µM | 
Clc1ccc2[nH]c3c[n+](Cc4ccccc4)ccc3c2c1 |  |  |  | 27 µM | 113 µM | 6.2 µM |  | 9 | 3000 nM | 24.6 µM | 
CCCC[n+]1ccc2c(c1)[nH]c1ccc(Br)cc12 |  |  |  | 68.7 µM | 35.1 µM | 11.7 µM |  | 60 | 1150 nM | 35.3 µM | 
Brc1cccc2c1[nH]c1c[n+](Cc3ccc4ccccc4c3)ccc12 |  |  |  | 3.7 µM | 46.4 µM | 4.4 µM |  | 7 | 502 nM | 7.9 µM | 
CCCC[n+]1ccc2c(c1)[nH]c1ccc(Cl)cc12 |  |  |  | 74 µM | 112 µM | 11.6 µM |  | 46 | 1620 nM | 104 µM | 
C[n+]1ccc2c(c1)[nH]c1ccc(Cl)cc12.[I-] [NOSTOCARBOLINE] | > 29 µM | 290 µM | > 29 µM |  |  |  | 49.6% |  |  |  | 7.3 days
Fc1ccc(C[n+]2ccc3c(c2)[nH]c2ccc(Br)cc23)cc1 |  |  |  | 22.6 µM | 16.4 µM | 4.7 µM |  | 13 | 1760 nM | 13.3 µM | 
C=CC[n+]1ccc2c(c1)[nH]c1c(Br)cccc12 |  |  |  | 112 µM | 123 µM | 26.2 µM |  | 17 | 6740 nM | 154 µM | 
O=[N+]([O-])c1ccc(C[n+]2ccc3c(c2)[nH]c2ccc(Cl)cc23)cc1 |  |  |  | 42.2 µM | 146 µM | 21.3 µM |  | 19 | 2210 nM | 32.8 µM | 
Brc1cccc2c1[nH]c1c[n+](Cc3ccccc3)ccc12 |  |  |  | 28.7 µM | 66.5 µM | 7 µM |  | 11 | 2580 nM | 42.9 µM | 
Clc1ccc2[nH]c3c[n+](CCCCCCCCCC[n+]4ccc5c(c4)[nH]c4ccc(Cl)cc45)ccc3c2c1 | 14 µM | > 142 µM | 4 µM |  |  |  |  |  |  |  | 
O=[N+]([O-])c1ccc(C[n+]2ccc3c(c2)[nH]c2ccc(Br)cc23)cc1 |  |  |  | 18.1 µM | 38.2 µM | 10.8 µM |  | 14 | 1330 nM | 14.1 µM | 
CC[n+]1ccc2c(c1)[nH]c1ccc(Cl)cc12.[I-] |  |  |  | 113 µM | 251 µM | 36.8 µM | 15.36% | 250 | 452 nM | 100 µM | 
Clc1ccc2[nH]c3c[n+](CCCc4ccccc4)ccc3c2c1 |  |  |  | 71.3 µM | 18.6 µM | 6.2 µM |  | 44 | 1610 nM | 20.9 µM | 
Clc1ccc2[nH]c3c[n+](Cc4ccc(-c5ccc(C[n+]6ccc7c(c6)[nH]c6ccc(Cl)cc67)cc5)cc4)ccc3c2c1.[Cl-].[Cl-] | > 15 µM | 152 µM | > 15 µM |  |  |  | 0% |  |  |  | 
Fc1ccc(C[n+]2ccc3c(c2)[nH]c2c(Br)cccc23)cc1 |  |  |  | 17.5 µM | 53.4 µM | 3.8 µM |  | 5 | 3280 nM | 28.7 µM | 
O=C1c2ccccc2-[n+]2ccc3c([nH]c4ccccc43)c21 [FASCAPLYSIN CHLORIDE] |  |  |  |  |  |  |  | 50 | 184 nM |  | 
Clc1ccc2[nH]c3c[n+](C/C=C\C[n+]4ccc5c(c4)[nH]c4ccc(Cl)cc45)ccc3c2c1.[Cl-].[Cl-] | 5 µM | > 188 µM | 9 µM |  |  |  | 11.53% |  |  |  | 

SMILES | MIC99 [1] | MIC99 [2] | MIC99 [3] | IC50 [4] | IC50 [5] | IC50 [6] | Activity [7] | selectivity ratio [8] | IC50 [9] | IC50 [10] | Survival [11]
CC[n+]1ccc2c(c1)[nH]c1ccc(Br)cc12.[I-] |  |  |  | 78.8 µM | > 223 µM | 26.4 µM | 13.25% | 2440 | 32 nM | 90.5 µM | 
Brc1ccc2[nH]c3c[n+](Cc4ccc5ccccc5c4)ccc3c2c1 |  |  |  | 5.1 µM | 17.7 µM | 4.1 µM |  | 11 | 481 nM | 7.5 µM | 
Clc1ccc2[nH]c3c[n+](CCCCCCCC[n+]4ccc5c(c4)[nH]c4ccc(Cl)cc45)ccc3c2c1 | 7 µM | 147 µM | 7 µM |  |  |  |  |  |  |  | 
C=CC[n+]1ccc2c(c1)[nH]c1ccc(Br)cc12.[Br-] |  |  |  | 131 µM | 20.1 µM | 17.4 µM | 3.57% | 266 | 492 nM | 86.6 µM | 
Clc1ccc2[nH]c3c[n+](CCCCCCCCCCCC[n+]4ccc5c(c4)[nH]c4ccc(Cl)cc45)ccc3c2c1 | 14 µM | 17 µM | 7 µM |  |  |  |  |  |  |  | 
C=CC[n+]1ccc2c(c1)[nH]c1ccc(Cl)cc12 |  |  |  | 126 µM | 196 µM | 33.5 µM |  | 152 | 831 nM | 57.8 µM | 
C[n+]1cc2[nH]c3ccccc3c2c2ccccc21 [ISONEOCRYPTOLEPINE] |  |  |  |  |  |  |  | 18 |  |  | 
COC(=O)CCC[n+]1ccc2c(c1)[nH]c1ccc(Br)cc12 |  |  |  | 162 µM | > 203 µM | 111 µM |  | 70 | 2330 nM | 64.6 µM | 
Brc1ccc2[nH]c3c[n+](CCCc4ccccc4)ccc3c2c1 |  |  |  | 27.5 µM | 20.4 µM | 4.5 µM |  | 60 | 459 nM | 12.6 µM | 
C[n+]1c2ccccc2cc2[n-]c3ccccc3c21 [CRYPTOLEPINE HYDROCHLORIDE] |  |  |  |  |  |  |  | 9 |  |  | 
Clc1ccc2[nH]c3c[n+](Cc4ccc(C[n+]5ccc6c(c5)[nH]c5ccc(Cl)cc56)cc4)ccc3c2c1 | > 17 µM | > 170 µM | > 17 µM |  |  |  |  |  |  |  | 
C[n+]1ccc2c(c1)[nH]c1ccccc12 [NORMELINONINE F] |  |  |  |  |  |  |  | > 853 |  |  | 
Brc1ccc2[nH]c3c[n+](Cc4ccccc4)ccc3c2c1 |  |  |  | 61.6 µM | 21.2 µM | 5.2 µM |  | 26 | 2370 nM | 16.3 µM | 
CC[n+]1ccc2c(c1)[nH]c1c(Br)cccc12 |  |  |  | 153 µM | > 223 µM | 25 µM |  | 23 | 6620 nM | 170 µM | 
Fc1cccc(C[n+]2ccc3c(c2)[nH]c2ccc(Br)cc23)c1 |  |  |  | 41.5 µM | 11 µM | 5.6 µM |  | 19 | 2150 nM | 25.9 µM | 
Clc1ccc2[nH]c3c[n+](CCOCC[n+]4ccc5c(c4)[nH]c4ccc(Cl)cc45)ccc3c2c1.[Cl-].[Cl-] | 9 µM | 46 µM | 18 µM |  |  |  | 2.6% |  |  |  | 
Clc1ccc2[nH]c3c[n+](CCCCCC[n+]4ccc5c(c4)[nH]c4ccc(Cl)cc45)ccc3c2c1.[Br-].[Br-] | 8 µM | 20 µM | 8 µM |  |  |  | 0% |  |  |  | 
Fc1ccc(C[n+]2ccc3c(c2)[nH]c2ccc(Cl)cc23)cc1 |  |  |  | 111 µM | 110 µM | 18.1 µM |  | 24 | 4670 nM | 87.7 µM | 
COC(=O)CCC[n+]1ccc2c(c1)[nH]c1ccc(Cl)cc12 |  |  |  | 207 µM | 117 µM | 106 µM |  | 66 | 3140 nM | 115 µM | 
